Activity calls are given as the source filed them. The calls are words filed in the database; no cut-off is given here.
Key:
[1] = target: T1, Protein lin-28 homolog A (Homo sapiens) (UniProt Q9H9Z2); experiment: Binding affinity to recombinant human N-terminal His6-tagged Lin28a cold shock domain expressed in Escherichia coli Rosetta2 (DE3) pLysS at 0.625 to 10 uM by surface plasmon resonance analysis
T1 sequence (whole entry): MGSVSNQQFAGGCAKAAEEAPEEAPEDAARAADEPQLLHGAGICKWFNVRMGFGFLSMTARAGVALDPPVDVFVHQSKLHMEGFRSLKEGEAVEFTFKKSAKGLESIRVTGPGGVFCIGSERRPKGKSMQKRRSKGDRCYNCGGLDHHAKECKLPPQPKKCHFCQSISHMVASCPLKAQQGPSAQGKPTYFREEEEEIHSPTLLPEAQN

[2] = target: T1, Protein lin-28 homolog A (Homo sapiens); experiment: Inhibition of pre-let-7g binding to recombinant human N-terminal His6-tagged Lin28a expressed in Escherichia coli Rosetta2 (DE3) pLysS assessed as increase in dicer-mediated pre-let-7g microRNA maturation at 5 to 10 uM measured after 40 mins by SYBR green2 dye based fluorescence assay
[3] = target: T2, Protein lin-28 homolog A/B (Homo sapiens) (UniProt Q6ZN17+Q9H9Z2); experiment: Inhibition of Lin28a/Lin28b in human MCF7 cells assessed as reduction in IMP1 expression at 10 uM after 24 hrs by Western blot analysis; type: cell-based
[4] = target: T2, Protein lin-28 homolog A/B (Homo sapiens); experiment: Inhibition of Lin28a/Lin28b in human JAR cells assessed as increase in mature let-7f level after 20 hrs by TRIzol dye based qRT-PCR analysis; type: cell-based
Procedure, shortened: (§1)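 JAR cells (express Lin28a and Lin28b) exposed to compound for 20 h; miRNA levels quantified with U6 snRNA as endogenous control; three or more biological replicates, standard deviation, paired two-tailed t test.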

[5] = target: T1, Protein lin-28 homolog A (Homo sapiens); experiment: Inhibition of Cy5-preE-let-7a-1 binding to recombinant human N-terminal His6-tagged Lin28a expressed in Escherichia coli Rosetta2 (DE3) pLysS measured after 30 to 60 mins by electrophoretic mobility shift assay
[6] = target: T1, Protein lin-28 homolog A (Homo sapiens); experiment: Inhibition of Lin28a in human PA1 cells assessed as reduction in IMP1 expression at 10 uM after 24 hrs by Western blot analysis; type: cell-based
Procedure, shortened: (§2)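 Endogenous let-7 target proteins (HMGA2, IMP1, Ras, Lin28a) detected by Western blot in JAR or PA-1 cells after 24 h compound treatment.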

C2C12 = experiment: Cytotoxicity against mouse C2C12 cells at 10 uM after 24 hrs by WST assay; type: cell-based; settings: c2c12, 24 h
[7] = Cytotoxicity against mouse C8-D1A cells at 10 uM after 24 hrs by WST assay; type: cell-based
PA-1 [8] = experiment: Cytotoxicity against human PA1 cells after 24 hrs by WST assay; type: functional, cell-based
JAR [9] = experiment: Effect on miR-20b level in human JAR cells at 5 to 10 uM after 20 hrs by TRIzol dye based qRT-PCR analysis; type: functional, cell-based; procedure, shortened: as §1
JAR [10] = experiment: Cytotoxicity against human JAR cells after 24 hrs by WST assay; type: functional, cell-based
JAR [11] = experiment: Increase in mature let-7i level in Lin28a/b knockdown human JAR cells at 10 uM after 20 hrs by qRT-PCR analysis; type: functional, cell-based
Procedure, shortened: (§3)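 Lin28 knocked-down JAR cells treated for 20 h; let-7 levels measured against U6 snRNA endogenous control; 2 biological replicates.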

[12] = target: T2, Protein lin-28 homolog A/B (Homo sapiens); experiment: Inhibition of Lin28a/Lin28b in human paclitaxel-resistant JAR cells assessed as reduction in IMP1 expression at 10 uM measured after 24 hrs by Western blot analysis
JAR [13] = experiment: Increase in mature let-7d level in Lin28a/b knockdown human JAR cells at 10 uM after 20 hrs by qRT-PCR analysis; type: functional, cell-based; procedure, shortened: as §3
PA-1 [14] = experiment: Increase in mature let-7d level in Lin28a CRISPR-Cas9 knockout human PA1 cells at 10 uM after 20 hrs by qRT-PCR analysis; type: functional, cell-based
Procedure, shortened: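 PA-1 cells with Lin28a fully knocked out by CRISPR/Cas9 editing (clonal lines) treated for 20 h; let-7 levels normalized to U6 snRNA; 2 technical replicates.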

JAR [15] = experiment: Inhibition of sphere formation in human JAR cells at 10 uM after 24 hrs by WST assay; type: functional, cell-based
Procedure, shortened: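 JAR cells are pretreated with compound for 24 h, dissociated to single cells, and equal numbers of viable cells are cultured in sphere-forming media for 12 days. Sphere formation is quantified by WST assay. Three biological replicates, standard deviation, paired two-tailed t test.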

[16] = target: T1, Protein lin-28 homolog A (Homo sapiens); experiment: Inhibition of biotinylated-preE-let-7g binding to Lin28a in human JAR cells by pull down assay; type: cell-based
Procedure, shortened: (§4)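 5′-Biotinylated preE-let-7g is immobilized on streptavidin beads and incubated with proteome from JAR human choriocarcinoma cells, which express Lin28a and Lin28b. Test compound is present during binding, and target engagement is judged by the proteins pulled down.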

[17] = target: T2, Protein lin-28 homolog A/B (Homo sapiens); experiment: Inhibition of Lin28a/Lin28b in human JAR cells assessed as increase in mature let-7d level after 20 hrs by TRIzol dye based qRT-PCR analysis; type: cell-based; procedure, shortened: as §1
Protein lin-28 homolog A = target: T3, Protein lin-28 homolog A (Homo sapiens, UniProt Q9H9Z2); experiment: Inhibition of Cy5-preE-let-7g binding to recombinant human N-terminal His6-tagged Lin28a expressed in Escherichia coli Rosetta2 (DE3) pLysS measured after 30 to 60 mins by electrophoretic mobility shift assay
T3 sequence (Q9H9Z2 whole entry): T1 sequence (whole entry)

[18] = target: T2, Protein lin-28 homolog A/B (Homo sapiens); experiment: Inhibition of Lin28a/Lin28b in human JAR cells assessed as reduction in HMGA2 expression at 5 to 10 uM after 24 hrs by Western blot analysis; type: cell-based; procedure, shortened: as §2
[19] = target: T1, Protein lin-28 homolog A (Homo sapiens); experiment: Inhibition of Lin28a in human PA1 cells assessed as increase in mature let-7g level at 10 uM after 20 hrs by TRIzol dye based qRT-PCR analysis; type: cell-based
Procedure, shortened: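 PA-1 ovarian teratocarcinoma cells (express Lin28a) treated for 20 h; let-7 quantified relative to U6 snRNA; 4 biological replicates, standard deviation, paired two-tailed t test.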

[20] = target: T2, Protein lin-28 homolog A/B (Homo sapiens); experiment: Inhibition of Lin28a/Lin28b in human JAR cells assessed as increase in mature let-7a level after 20 hrs by TRIzol dye based qRT-PCR analysis; type: cell-based; procedure, shortened: as §1
[21] = target: T1, Protein lin-28 homolog A (Homo sapiens); experiment: Inhibition of PreE-let-7a-1-BHQ2 binding to recombinant human N-terminal His6-tagged/Cy3-labelled Lin28a expressed in Escherichia coli Rosetta2 (DE3) pLysS measured after 30 to 60 mins by FRET assay
[22] = target: T4, Protein lin-28 homolog B (Homo sapiens) (UniProt Q6ZN17); experiment: Inhibition of biotinylated-preE-let-7g binding to Lin28b in human JAR cells by pull down assay; type: cell-based; procedure, shortened: as §4
T4 sequence (whole entry): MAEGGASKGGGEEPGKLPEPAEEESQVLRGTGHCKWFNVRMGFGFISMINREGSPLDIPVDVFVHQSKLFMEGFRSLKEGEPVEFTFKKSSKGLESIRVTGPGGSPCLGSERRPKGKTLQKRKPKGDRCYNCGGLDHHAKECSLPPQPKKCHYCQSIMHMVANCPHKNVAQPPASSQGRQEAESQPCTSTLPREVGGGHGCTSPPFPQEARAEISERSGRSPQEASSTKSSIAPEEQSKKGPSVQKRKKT

Question: With `NC(=O)c1c(Nc2ccc(Cl)cc2Cl)[nH]c2c(Cl)ccc(Cl)c2c1=O` as the compound, how does the Activity [1] read?
Answer: Active

Question: What about the inhibition [2] of the same compound?
Answer: Active

Question: And the inhibition [3]?
Answer: inactive

Question: What about the inhibition [4] of the same compound?
Answer: Dose-dependent effect

Question: And the inhibition [5]?
Answer: Active

Question: And the inhibition [6]?
Answer: Active

Question: And the Activity (C2C12)?
Answer: Toxic

Question: What about the Activity [7] of the same compound?
Answer: Toxic

Question: What about the Activity (PA-1 [8]) of the same compound?
Answer: Active

Question: And the Activity (JAR [9])?
Answer: inactive

Question: What about the Activity (JAR [10]) of the same compound?
Answer: Active

Question: What about the Activity (JAR [11]) of the same compound?
Answer: inactive

Question: What about the inhibition [12] of the same compound?
Answer: Active

Question: What about the Activity (JAR [13]) of the same compound?
Answer: inactive

Question: What about the Activity (PA-1 [14]) of the same compound?
Answer: inactive

Question: And the inhibition (JAR [15])?
Answer: Active

Question: And the inhibition [16]?
Answer: Dose-dependent effect

Question: And the inhibition [17]?
Answer: Dose-dependent effect

Question: And the IC50 (Protein lin-28 homolog A)?
Answer: 4.8 µM

Question: And the inhibition [18]?
Answer: Active

Question: And the inhibition [19]?
Answer: Active

Question: And the inhibition [20]?
Answer: Dose-dependent effect

Question: And the inhibition [21]?
Answer: Dose-dependent effect

Question: What about the inhibition [22] of the same compound?
Answer: Dose-dependent effect

Source: ChEMBL document CHEMBL4325922, “Restoring Let-7 microRNA Biogenesis Using a Small-Molecule Inhibitor of the Protein-RNA Interaction” (ACS Med Chem Lett, 2018)
